Laboratory results published in ChEMBL document CHEMBL5303300, “EUbOPEN Chemogenomics Library - Multiplex” (2023).
Values joined by “and” are separate entries in the source; they are usually repeats but may differ in a detail not shown here. Equal values may be shown once.

Tested on: Fibroblast
Test: Multiplex assay against human fibroblast
Type: toxicity, cell-based
Details: number of replicates 2
Procedure, shortened: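 Per cents of healthy-nucleus cells form the tubulin, mitochondrial-mass and membrane-permeability phenotype values. Live cells were stained at seeding with Hoechst33342, BioTracker Green Microtubule Cytoskeleton Dye, MitoTracker Red and Annexin V Alexa Fluor 680. After compound addition they were imaged on a CQ1 microscope at 37°C and 5% CO2, and CellPathfinder machine-learning gating split them into Hoechst high-intensity objects or normal cells, normal cells into healthy, pyknosed or fragmented nuclei, and pyknosed cells into mitotic or apoptotic.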

[1] = 12 h, 1 µM, compound concentration 1 uM
[2] = 12 h, 10 µM, compound concentration 10 uM
[3] = 24 h, 1 µM, compound concentration 1 uM
[4] = 24 h, 10 µM, compound concentration 10 uM
[5] = 48 h, 1 µM, compound concentration 1 uM
[6] = 48 h, 10 µM, compound concentration 10 uM

c1ccc2c(-c3coc4cc(-c5ccc(N6CCNCC6)cc5)cnc34)ccnc2c1
Population Apoptotic (%) [1]: 33% and 46% | Population Fragmented Nuclei (%) [1]: 18% | Population Healthy Nuclei (%) [1]: 69% and 66% | Population Hoechst High Intensity Objects (%) [1]: 0% | Population Mitochondria Different-Phenotype (%) [1]: 0% and 2% | Population Mitotic Cells (%) [1]: 66% and 53% | Population Normal (%) [1]: 100% | Population Pyknosed Nuclei (%) [1]: 16% and 14% | Population Tubulin-Different-Phenotype (%) [1]: 10% and 15% | Total Cell Count [1]: 182 and 274 | Population Apoptotic (%) [2]: 68% and 73% | Population Fragmented Nuclei (%) [2]: 15% and 7% | Population Hoechst High Intensity Objects (%) [2]: 0% | Population Mitochondria Different-Phenotype (%) [2]: 8% and 0% | Population Mitotic Cells (%) [2]: 31% and 26% | Population Normal (%) [2]: 100% and 98% | Population Pyknosed Nuclei (%) [2]: 52% and 91% | Population Tubulin-Different-Phenotype (%) [2]: 35% and 100% | Total Cell Count [2]: 223 and 162 | Population Apoptotic (%) [3]: 44% and 60% | Population Healthy Nuclei (%) [3]: 73% and 71% | Population Hoechst High Intensity Objects (%) [3]: 0% | Population Mitochondria Different-Phenotype (%) [3]: 0% and 2% | Population Mitotic Cells (%) [3]: 56% and 40% | Population Normal (%) [3]: 100% | Population Pyknosed Nuclei (%) [3]: 12% and 11% | Population Tubulin-Different-Phenotype (%) [3]: 15% and 9% | Total Cell Count [3]: 195 and 271 | Population Apoptotic (%) [4]: 77% and 80% | Population Fragmented Nuclei (%) [4]: 9% | Population Hoechst High Intensity Objects (%) [4]: 0% | Population Mitotic Cells (%) [4]: 22% and 19% | Population Normal (%) [4]: 98% and 100% | Population Pyknosed Nuclei (%) [4]: 83% and 66% | Population Tubulin-Different-Phenotype (%) [4]: 80% and 50% | Total Cell Count [4]: 163 and 202 | Population Apoptotic (%) [5]: 53% and 48% | Population Fragmented Nuclei (%) [5]: 16% and 27% | Population Healthy Nuclei (%) [5]: 76% and 63% | Population Mitochondria Different-Phenotype (%) [5]: 0% | Population Mitotic Cells (%) [5]: 46% and 51% | Population Normal (%) [5]: 100% and 99% | Population Pyknosed Nuclei (%) [5]: 6% and 8% | Population Tubulin-Different-Phenotype (%) [5]: 10% and 11% | Total Cell Count [5]: 208 and 323 | Population Apoptotic (%) [6]: 84% and 91% | Population Fragmented Nuclei (%) [6]: 21% | Population Healthy Nuclei (%) [6]: 28% and 18% | Population Hoechst High Intensity Objects (%) [6]: 0% | Population Mitochondria Different-Phenotype (%) [6]: 2% and 7% | Population Mitotic Cells (%) [6]: 8% | Population Normal (%) [6]: 99% | Population Pyknosed Nuclei (%) [6]: 50% and 63% | Population Tubulin-Different-Phenotype (%) [6]: 44% and 38% | Total Cell Count [6]: 171 and 210

CN1CCc2cc(Nc3ncc(C(F)(F)F)c(NCc4cc[nH]n4)n3)ccc2C1
Population Apoptotic (%) [1]: 63% and 62% | Population Fragmented Nuclei (%) [1]: 7% and 19% | Population Healthy Nuclei (%) [1]: 63% and 58% | Population Hoechst High Intensity Objects (%) [1]: 0% | Population Membrane Permeable-Phenotype (%) [1]: 3% and 6% | Population Mitochondria Different-Phenotype (%) [1]: 0% and 1% | Population Mitotic Cells (%) [1]: 36% and 37% | Population Normal (%) [1]: 100% | Population Pyknosed Nuclei (%) [1]: 28% and 22% | Population Tubulin-Different-Phenotype (%) [1]: 1% and 4% | Total Cell Count [1]: 133 and 168 | Population Apoptotic (%) [2]: 70% and 60% | Population Fragmented Nuclei (%) [2]: 19% and 24% | Population Healthy Nuclei (%) [2]: 60% and 63% | Population Hoechst High Intensity Objects (%) [2]: 0% | Population Membrane Permeable-Phenotype (%) [2]: 9% and 11% | Population Mitochondria Different-Phenotype (%) [2]: 1% | Population Mitotic Cells (%) [2]: 29% and 40% | Population Normal (%) [2]: 100% | Population Pyknosed Nuclei (%) [2]: 20% and 11% | Population Tubulin-Different-Phenotype (%) [2]: 16% and 18% | Total Cell Count [2]: 180 and 262 | Population Apoptotic (%) [3]: 84% and 80% | Population Fragmented Nuclei (%) [3]: 15% | Population Healthy Nuclei (%) [3]: 40% and 50% | Population Hoechst High Intensity Objects (%) [3]: 0% | Population Membrane Permeable-Phenotype (%) [3]: 3% and 12% | Population Mitochondria Different-Phenotype (%) [3]: 0% | Population Mitotic Cells (%) [3]: 15% and 20% | Population Normal (%) [3]: 100% and 99% | Population Pyknosed Nuclei (%) [3]: 43% and 34% | Population Tubulin-Different-Phenotype (%) [3]: 3% | Total Cell Count [3]: 133 and 161 | Population Apoptotic (%) [4]: 61% and 84% | Population Fragmented Nuclei (%) [4]: 26% and 20% | Population Healthy Nuclei (%) [4]: 56% and 61% | Population Hoechst High Intensity Objects (%) [4]: 0% | Population Membrane Permeable-Phenotype (%) [4]: 9% and 12% | Population Mitochondria Different-Phenotype (%) [4]: 3% and 1% | Population Mitotic Cells (%) [4]: 38% and 15% | Population Normal (%) [4]: 100% and 99% | Population Pyknosed Nuclei (%) [4]: 16% and 17% | Population Tubulin-Different-Phenotype (%) [4]: 17% and 19% | Total Cell Count [4]: 185 and 253 | Population Apoptotic (%) [5]: 88% and 72% | Population Fragmented Nuclei (%) [5]: 24% and 15% | Population Healthy Nuclei (%) [5]: 40% and 67% | Population Hoechst High Intensity Objects (%) [5]: 0% | Population Membrane Permeable-Phenotype (%) [5]: 8% and 14% | Population Mitochondria Different-Phenotype (%) [5]: 0% | Population Mitotic Cells (%) [5]: 11% and 27% | Population Normal (%) [5]: 100% and 99% | Population Pyknosed Nuclei (%) [5]: 35% and 16% | Population Tubulin-Different-Phenotype (%) [5]: 10% and 12% | Total Cell Count [5]: 122 and 133 | Population Apoptotic (%) [6]: 65% and 59% | Population Fragmented Nuclei (%) [6]: 26% and 22% | Population Healthy Nuclei (%) [6]: 51% and 57% | Population Hoechst High Intensity Objects (%) [6]: 0% | Population Membrane Permeable-Phenotype (%) [6]: 5% and 9% | Population Mitochondria Different-Phenotype (%) [6]: 1% and 0% | Population Mitotic Cells (%) [6]: 34% and 40% | Population Normal (%) [6]: 100% | Population Pyknosed Nuclei (%) [6]: 22% and 19% | Population Tubulin-Different-Phenotype (%) [6]: 14% and 19% | Total Cell Count [6]: 184 and 251
